{
  "source": "ChEMBL document CHEMBL1136574",
  "about": "“Organic phenyl arsonic acid compounds with potent antileukemic activity” (Bioorg Med Chem Lett, 2003)",
  "key": {"NALM-6": {"tested_on": "NALM-6", "assay": "Antileukemic activity against human leukemia NALM-6 (B-lineage ALL) cell line", "assay_type": "functional, cell-based", "summary_of_the_method": "(§1)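 Cells treated with compounds in 96-well plates, incubated 48 h at 37 °C; cytotoxicity read by MTT assay; IC50 values calculated by curve fitting.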"}, "MOLT-3": {"tested_on": "MOLT-3", "assay": "Antileukemic activity against human leukemia MOLT-3(T-lineage ALL) cell line", "assay_type": "functional, cell-based", "summary_of_the_method": "as §1"}},
  "data": [
    {"smiles": "COc1cc2ncnc(Nc3ccc(/N=N/c4ccc([As](=O)(O)O)cc4)cc3)c2cc1OC", "values": [
      {"measurement": "IC50", "setting": "NALM-6", "result": 16.9, "unit": "µM"},
      {"measurement": "IC50", "setting": "MOLT-3", "result": 13.9, "unit": "µM"}
    ]},
    {"smiles": "CSc1nccc(Nc2ccc(/N=N/c3ccc([As](=O)(O)O)cc3)cc2)n1", "values": [
      {"measurement": "IC50", "setting": "NALM-6", "result": 6.1, "unit": "µM"},
      {"measurement": "IC50", "setting": "MOLT-3", "result": 4.1, "unit": "µM"}
    ]},
    {"smiles": "COc1cc2ncnc(Nc3ccc([As](=O)(O)O)cc3)c2cc1OC", "values": [
      {"measurement": "IC50", "setting": "NALM-6", "result": "> 100", "unit": "µM"},
      {"measurement": "IC50", "setting": "MOLT-3", "result": "> 100", "unit": "µM"}
    ]},
    {"smiles": "O=[As](O)(O)c1ccc(/N=N/c2ccc(Nc3[nH]cnc4ncnc3-4)cc2)cc1", "values": [
      {"measurement": "IC50", "setting": "NALM-6", "result": 22.5, "unit": "µM"},
      {"measurement": "IC50", "setting": "MOLT-3", "result": 21.6, "unit": "µM"}
    ]},
    {"smiles": "Nc1ccc([As](=O)(O)O)cc1", "note": "[ARSANILIC ACID]", "values": [
      {"measurement": "IC50", "setting": "NALM-6", "result": "> 100", "unit": "µM"}
    ]},
    {"smiles": "CSc1nccc(Nc2ccccc2[As](=O)(O)O)n1", "values": [
      {"measurement": "IC50", "setting": "NALM-6", "result": 1.5, "unit": "µM"},
      {"measurement": "IC50", "setting": "MOLT-3", "result": 2.3, "unit": "µM"}
    ]},
    {"smiles": "O=[As](O)(O)c1ccc(Nc2nc(C(Cl)(Cl)Cl)nc3ccccc23)cc1", "values": [
      {"measurement": "IC50", "setting": "NALM-6", "result": "> 100", "unit": "µM"},
      {"measurement": "IC50", "setting": "MOLT-3", "result": "> 100", "unit": "µM"}
    ]},
    {"smiles": "CSc1nccc(Nc2ccc([As](=O)(O)O)cc2)n1", "values": [
      {"measurement": "IC50", "setting": "NALM-6", "result": 5.6, "unit": "µM"},
      {"measurement": "IC50", "setting": "MOLT-3", "result": 9.1, "unit": "µM"}
    ]},
    {"smiles": "O=[As](O)(O)c1ccccc1Nc1nc(C(Cl)(Cl)Cl)nc2ccccc12", "values": [
      {"measurement": "IC50", "setting": "NALM-6", "result": "> 100", "unit": "µM"},
      {"measurement": "IC50", "setting": "MOLT-3", "result": "> 100", "unit": "µM"}
    ]},
    {"smiles": "O=[As](O)(O)c1ccc(/N=N/c2ccc(Nc3nc(C(Cl)(Cl)Cl)nc4ccccc34)cc2)cc1", "values": [
      {"measurement": "IC50", "setting": "NALM-6", "result": 1.1, "unit": "µM"},
      {"measurement": "IC50", "setting": "MOLT-3", "result": 2, "unit": "µM"}
    ]},
    {"smiles": "COc1cc2ncnc(Nc3ccccc3[As](=O)(O)O)c2cc1OC", "values": [
      {"measurement": "IC50", "setting": "NALM-6", "result": 46.6, "unit": "µM"},
      {"measurement": "IC50", "setting": "MOLT-3", "result": 55.6, "unit": "µM"}
    ]}
  ]
}
